Assay outcomes (PubChem)
In the library only some 0.98% were active in any assay of this set; here they are far more common.
ERAP1 inh: blocks human ERAP1 aminopeptidase activity. Q9NZ08. recombinant ERAP1, Leu-AMC fluorescence, 60 min. inhibition, % at 10.7 µM. hit rate 0.15% among 340,000;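 active = mean replicate inhibition of at least 30%, or all replicates individually reaching that 30% level; inactive = mean below 30% and not every replicate reaching it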;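 also: 0% = neutral control wells and 100% = L-leucinethiol positive control wells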
S100A4 MyoIIA: blocks human S100A4 binding to myosin IIA peptide; S100A4/TAMRA-MyoIIA peptide fluorescence polarization; hit rate 0.14% among 360,000; P26447; inhibition, % at 10.7 µM;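 active = mean inhibition of at least 70% across replicates, with every replicate also reaching that level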
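Assay system: human S100A4 monomer with TAMRA-labelled myosin IIA peptide / Buffer or medium: Calcium-containing HEPES buffer, pH 7.2 / Reagent: TAMRA-labelled myosin IIA heavy-chain peptide probe, 5 nM / Compound: one dose per compound / Timing: polarization read 5 min after assay mix addition, stable 5–60 min / Benchmarks: neutral control DMSO, positive control TFP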
PGC1a acetyl inh: PGC1a acetylation modulation, inhibitor mode. U2OS PGC1a acetylation, AlphaScreen anti-acetyl-lysine; with virally co-expressed GCN5 acetyltransferase. inhibition, % at 15.6 µM. hit rate 0.17% among 350,000. AID 651687;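 active = every replicate shows inhibition of at least 40%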;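 also: 0% = neutral control wells and 100% = positive control wells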
Rtt109 HAT inh: inhibitors of Candida albicans Rtt109/Vps75 histone acetyltransferase; hit rate 0.16% among 330,000; Q5AAJ8; purified Rtt109/Vps75, ThioGlo CoA-SH fluorescence, 4 h; AID 540336; inhibition, % at 34.9 µM;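 active = inhibition of at least 50% in every replicate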
C2C12 statin: suppression of simvastatin myotoxicity | C2C12 myotubes + simvastatin, ATP luminescence, 48 h; scaled: DMSO 0, geranylgeraniol control 100 | rescue of ATP level, % at 7.49 µM | hit rate 0.78% among 330,000 | AID 602340;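 active = mean ATP rescue above about 67%, or every replicate alone reaching that limit, limit read from the data, passing the limit was not always enough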;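 also: myotubes were challenged with 10 µM simvastatin during compound exposure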
* = called active by the depositor; ? = inconclusive; . = no result given.

SMILES	ERAP1 inh	S100A4 MyoIIA	PGC1a acetyl inh	Rtt109 HAT inh	C2C12 statin
CC(=O)C[C@@H](O)CC(=O)[C@@H]1OC(=O)CCCCC/C=C/Cc2ccccc21	0	-11	-1	11	92*
O=C1C=C(c2c(O)ccc3ccccc23)c2ccccc2C1=O	4	-7	54*	-2	-5
C[C@@H]1CN([C@H](C)CO)C(=O)c2cc(C#C[C@@H](C)O)cnc2O[C@@H]1CN(C)C(=O)c1ccncc1	-1	-2	2	.	3
O=C(CC1CC1)N[C@@H]1CC[C@@H](CCNS(=O)(=O)c2ccc(Cl)cc2)O[C@@H]1CO	-3	2	56*	.	6
Cn1cnc(CCNC(=O)C[C@@H]2CC[C@H]3[C@@H](COC[C@@H](O)CN3C(=O)C3CC3)O2)c1	0	81*	6	.	1
Cn1c(N)c(C(=O)COC(=O)C2(c3cccc(F)c3)CCCC2)c(=O)n(C)c1=O	.	.	-21	-4	108*
COc1ccc(S(=O)(=O)Nc2cc(C(=O)NCCC(C)C)ccc2N2CCOCC2)cc1	.	.	-28	1	93*
C[C@]1(C2CCCC2)Cc2cc(OCC(=O)O)c(Cl)c(Cl)c2C1=O	1	-3	2	0	-7
CC1CCCN(C(=O)c2sc3cc([N+](=O)[O-])ccc3c2Cl)C1 (stereo not drawn)	.	.	-9	8	66*
O=C(CCNC(=O)c1ccc(Cl)cc1)NCC(c1ccco1)N1CCCCC1 (stereo not drawn)	5	-10	1	14	-4
CCOc1cc(/C=C/c2nc3cc(C)c(C)cc3s2)ccc1OCC(=O)N1CCOCC1	36*	-3	-8	10	.
O=C(C[C@@H]1C[C@H]2c3cc(NC(=O)C4CCC4)ccc3O[C@H]2[C@@H](CO)O1)NCC1CC1	0	-13	-11	.	5
Cc1cccc(C(=O)Nc2nnc(-c3ccc(C(C)(C)C)cc3)s2)c1	.	.	-5	-1	83*
CCOC(=O)c1oc2cccc(OC(C)=O)c2c1C	.	.	1	-7	147*
OCCNCc1cccc(-c2ccccc2)c1O	0	-4	3	5	100*
COc1ccccc1C(=O)NCC(=O)OC(C)C(=O)NC1CCCCC1C (stereo not drawn)	2	-2	7	1	18
CCSc1sccc1C1C(C#N)=C(N)N(c2cccnc2)C2=C1C(=O)CC(C)(C)C2 (stereo not drawn)	.	.	-6	5	77*
O=C1CN(C(=O)COC(=O)CCNS(=O)(=O)c2ccc(Cl)cc2)c2ccccc2N1	1	-14	-3	-6	.
C[C@@H]1CN([C@H](C)CO)C(=O)c2cccc(NC(=O)C3CCOCC3)c2O[C@H]1CN(C)Cc1ccc2c(c1)OCO2	0	9	-1	.	30
COc1ccc(-n2sc3ccccc3c2=O)cc1	75*	-9	.	.	-2
O=S(=O)(N[C@H]1CC[C@@H](CCn2cc(-c3ccc(F)cc3)nn2)O[C@@H]1CO)c1ccccc1F	0	8	-8	.	-6
CC(Nc1ccc(F)cc1)=[N+](C)CCNS(=O)(=O)c1ccc(Cl)cc1	39*	0	0	3	5
Cc1cc(=O)n2[nH]c(=O)c(N=Nc3ccccc3)c2[nH]1	.	.	?	10	9
O=C(NNc1ccccc1)C(=O)NNS(=O)(=O)c1ccc(CCCl)cc1	0	-2	-4	65*	33
COc1ccc(NC(=O)N2CCC3(CC2)CN(C(=O)C2CCC2)[C@H](CO)c2c3c3ccc(OC)cc3n2C)cc1	2	9	8	.	.
SMILES	ERAP1 inh	S100A4 MyoIIA	PGC1a acetyl inh	Rtt109 HAT inh	C2C12 statin
O=[N+]([O-])c1ccccc1CN1CCN(S(=O)(=O)Cc2ccccc2)CC1	3	105*	-9	11	.
O=C(CSc1nnc(NC(=O)c2ccccc2C(=O)O)s1)Nc1ccccc1Cl	16	-2	7	-10	9
CN1C(=O)c2cc(NC(=O)c3ccccc3Cl)ccc2OC[C@@H]2O[C@@H](CC(=O)NCC(F)(F)F)CC[C@H]21	1	127*	.	.	22
Cn1cnc(S(=O)(=O)N2CC[C@@H]3[C@H]2c2cc(C#Cc4ccccc4)ccc2N[C@@H]3CO)c1	0	-44	-7	.	-38
Cc1cc(Oc2ccccc2)nc(-c2ccccc2O)n1	.	.	4	-9	104*
O=C1CCC(C(=O)OCc2ccccc2)N1 (stereo not drawn)	13	7	2	0	31
CC(C)NC(=O)Nc1ccc2c(c1)C(=O)N([C@@H](C)CO)C[C@H](C)[C@@H](CN(C)C(=O)NC(C)C)O2	-4	-8	0	.	-5
COc1ccc(N2C(=O)CC(Sc3nc4ccccc4s3)C2=O)cc1 (stereo not drawn)	-2	-28	-13	1	-230
COc1cc(/C=C/C(=O)/C=C(O)/C=C/c2ccc(O)c(OC)c2)ccc1O	2	-3	.	4	140*
COc1ccc2c3c([nH]c2c1)[C@@H](CO)N(C(=O)C1CCOCC1)CC31CCN(C(=O)NC(C)C)CC1	2	-8	.	.	.
CCOC(=O)N1CCC(NC(=O)CCC(=O)N2CCOc3ccccc32)CC1	.	.	-6	-17	123*
COc1ccc2oc(=O)cc(CN3CCN(Cc4ccc(OC)c(OC)c4OC)CC3)c2c1	-1	-1	0	-3	123*
Cc1ccc(-c2nnn(CC(=O)N(CCO)C(C(=O)NC3CCCCC3)c3ccncc3)n2)o1 (stereo not drawn)	-4	0	-3	8	.
COc1ccc(CN2CC3(CN(C(=O)c4ccccc4)C3)c3c([nH]c4cc(OC)ccc34)[C@H]2CO)cc1	1	73*	9	.	.
C[C@@H]1CN([C@H](C)CO)C(=O)c2cc(N(C)C)ccc2O[C@@H](C)CCCCO[C@H]1CN(C)C(=O)Nc1ccc2c(c1)OCO2	.	.	-18	.	-6
CC(C)[C@H](NC(=O)NCCc1ccccc1)C(=O)O	.	.	0	6	92*
O=C(c1ccccc1CCc1ccccc1)N1CCOCC1	.	.	-21	-37	114*
CC(C)NC(=O)Nc1ccc2c(c1)C(=O)N([C@@H](C)CO)C[C@H](C)[C@@H](CN(C)S(=O)(=O)c1cn(C)cn1)OCCCC[C@H](C)O2	3	48	-19	.	.
COc1ccccc1NC(=O)N1C[C@@H](O)COC[C@@H]2O[C@@H](CC(=O)NCc3ccccc3)CC[C@H]21	1	5	-12	.	20
C[C@H]1CN([C@@H](C)CO)C(=O)Cc2cc(NC(=O)Cn3cnnn3)ccc2O[C@H]1CN(C)S(=O)(=O)c1ccc(F)cc1	1	-5	1	.	-20
